This note sets out measurements from ChEMBL document CHEMBL1141606, “7-Azaindole derivatives as potential partial nicotinic agonists” (Bioorg Med Chem Lett, 2008).

What is called Ki is the equilibrium dissociation constant of an inhibitor or competing ligand from its target. The term half-life denotes the time in which the quantity being followed falls by half. A word on the bioavailability: it is dose-corrected exposure relative to a reference, in per cent. As usually defined, the Cmax is the maximum level reached in the sampled fluid or tissue. In general, Kp refers to the ratio of the level in a tissue or fluid to that in plasma or blood.

Active and inactive are the calls of the source. The rule behind the calls is not given here.

The target of series [1] is T1, Neuronal acetylcholine receptor; alpha4/beta2 (Rattus norvegicus, UniProt P09483+P12390). Put plainly: (§1) Displacement of [3H]cytisine from alpha-4-beta-2 nAChR in rat brain membrane. It is filed as cell membranes. The gist of the method: (§2)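 Competition binding against [3H]cytisine on rat brain membranes at a contract lab, following a published nicotinic binding protocol. Affinity reported as Ki.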

For series [2], the target named is T2, Neuronal acetylcholine receptor; alpha4/beta2 (Rattus norvegicus) (UniProt P09483+P12390). Described as §1. The series is classed as cell membranes. In short, it runs like this:
as §2

A short description of series [3]: Metabolic stability in human liver. It is filed as ADME, tissue-based. In short, it runs like this: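 In vitro incubation with human liver homogenate; metabolic stability expressed as half-life (t1/2, min).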
Series [4] can be described thus: Oral bioavailability in rat. It is filed as ADME, organism-based. Conditions: in vivo. The gist of the method:
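Rat pharmacokinetic study with both intravenous and oral dosing; oral bioavailability (%) derived by comparing the two routes.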

The nature of series [5]: Drug level in po dosed rat brain. The series is classed as ADME, organism-based. Also noted: route oral. The gist of the method:
(§3)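 Rats dosed orally; drug concentrations at Cmax measured in brain tissue (ng/g) and in plasma (ng/ml).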

In series [6] the target is T2, Neuronal acetylcholine receptor; alpha4/beta2 (Rattus norvegicus). Kind of series: Agonist activity at alpha4beta2 nAChR in rat striatal membranes assessed as effect on [3H]dopamine release. Conditions: Striatum, Slice, in the assay text read “striatal slices” for “striatal membranes”. The series is classed as functional. In short, it runs like this: (§4)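 Rat striatal slices were used for [3H]dopamine release. Test compound was added with the K+ pulse for 5 min, at 10 nM (t = 50 min) and 1 µM (t = 90 min). […] In parallel runs, mecamylamine (0.1 µM) or DHβE (1 µM) sensitivity was read as percent inhibition of evoked release.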

Series [7] has the same target. Put plainly: Antagonist activity at alpha-4-beta-2 nAChR in rat striatal slices assessed as blockade of nicotine-induced [3H]dopamine release at 10 uM. Also noted: scale not given: the % may be the effect or the level left. Conditions: Striatum, Slice.
Series [8] is described as follows: Drug level in po dosed rat plasma. Also noted: route oral. It is filed as ADME, organism-based. In short, it runs like this: as §3
For series [9], the target named is T2, Neuronal acetylcholine receptor; alpha4/beta2 (Rattus norvegicus). Kind of series: Agonist activity at alpha-4-beta-2 nAChR in rat striatal membranes assessed as effect on [3H]dopamine release relative to nicotine. Conditions: Striatum, Slice, in the assay text read “striatal slices” for “striatal membranes”. It is filed as functional. In short, it runs like this: as §4

A short description of series [10]: Ratio of drug level in brain to plasma in po dosed rat. It is filed as ADME, organism-based. In short, it runs like this: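 Rat iv/po pharmacokinetic study. Drug levels were measured in brain (ng/g) and plasma (ng/ml) after oral administration, and the brain-plasma ratio was derived from them.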
Series [11] has as its target T1, Neuronal acetylcholine receptor; alpha4/beta2. Kind of series: Displacement of [3H]L-nicotine from alpha-4-beta-2 nAChR in rat cerebral cortex. It is filed as tissue-based.

T1 sequence (P09483 whole entry): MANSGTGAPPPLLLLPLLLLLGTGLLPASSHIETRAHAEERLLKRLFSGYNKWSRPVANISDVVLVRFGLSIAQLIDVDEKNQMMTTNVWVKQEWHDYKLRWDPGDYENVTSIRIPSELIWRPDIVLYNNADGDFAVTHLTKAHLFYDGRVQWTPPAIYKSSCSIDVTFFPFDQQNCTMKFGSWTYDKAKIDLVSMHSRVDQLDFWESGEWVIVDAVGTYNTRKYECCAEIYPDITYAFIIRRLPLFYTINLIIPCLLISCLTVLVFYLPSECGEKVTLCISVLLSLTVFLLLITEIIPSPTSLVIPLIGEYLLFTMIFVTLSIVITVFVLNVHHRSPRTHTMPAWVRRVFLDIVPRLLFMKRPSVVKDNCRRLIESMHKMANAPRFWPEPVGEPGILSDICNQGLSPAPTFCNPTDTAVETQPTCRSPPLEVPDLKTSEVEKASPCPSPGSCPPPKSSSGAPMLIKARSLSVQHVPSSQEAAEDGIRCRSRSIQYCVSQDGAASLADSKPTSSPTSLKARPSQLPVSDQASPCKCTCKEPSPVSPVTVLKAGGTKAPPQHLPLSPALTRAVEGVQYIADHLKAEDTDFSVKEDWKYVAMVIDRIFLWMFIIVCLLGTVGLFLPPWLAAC
T1 sequence (P12390 whole entry): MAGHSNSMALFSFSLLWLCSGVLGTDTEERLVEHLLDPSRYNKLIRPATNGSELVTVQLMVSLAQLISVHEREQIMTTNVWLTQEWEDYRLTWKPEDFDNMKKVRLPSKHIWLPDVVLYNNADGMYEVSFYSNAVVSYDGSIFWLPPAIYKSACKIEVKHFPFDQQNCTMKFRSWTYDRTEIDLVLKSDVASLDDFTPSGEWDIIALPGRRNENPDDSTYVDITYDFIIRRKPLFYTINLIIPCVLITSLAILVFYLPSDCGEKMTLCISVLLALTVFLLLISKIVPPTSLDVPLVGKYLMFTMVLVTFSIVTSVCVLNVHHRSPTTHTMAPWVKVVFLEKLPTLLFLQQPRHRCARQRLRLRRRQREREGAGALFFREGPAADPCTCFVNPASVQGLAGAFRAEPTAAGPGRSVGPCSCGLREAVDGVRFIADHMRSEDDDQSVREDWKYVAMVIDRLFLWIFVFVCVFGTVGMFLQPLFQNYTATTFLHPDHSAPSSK

Compound `Fc1ccc2cc(C[C@@H]3CCCN3)[nH]c2n1` registered a Ki in series [1] of 2 µM.

In [1], `c1cnc2[nH]c(C[C@@H]3CCCN3)cc2c1` gave a Ki of 2.75 µM.

The compound `c1cnc2[nH]c(C3CCNC3)cc2c1` (single isomer, unassigned; (-)) registered a Ki in [1] of 0.251 µM.

As to `Fc1ccc2cc(C[C@H]3CCCN3)[nH]c2n1`, the inhibition constant (Ki) in series [1] came out at 0.316 µM.

With `Clc1ccnc2[nH]c(C3CCCNC3)cc12` (configuration not stated), the outcome in [2] was inactive.

Consider `c1cnc2[nH]c(C3CCCNC3)cc2c1` (single isomer, unassigned; (+)), for which the result in series [2] was inactive.

In turn, `Clc1ccc2cc(C[C@H]3CCCN3)[nH]c2n1` had an inhibition constant Ki in [1] of 0.147 µM.

In turn, `Br.c1cnc2[nH]c(C3CCNC3)cc2c1` (configuration not stated) returned an inhibitory constant (Ki) in series [1] of 0.01 µM. Besides, in series [3], the half-life amounted to 2.23 h.

In [4], `c1cnc2[nH]c(C[C@H]3CCCN3)cc2c1` registered a bioavailability of 11.3%. In addition, the results for the Cmax in series [5] and in [8] were 280 ng/g and 120 ng/mL, respectively. The compound also had a half-life in series [3] of 4.43 h. Further, the result in [6] was Active. Besides, the Activity in series [7] was 70%; in series [9], 62%. Besides, the concentration ratio (Kp) in [10] is 3.7.

Turning to `Brc1ccc2cc(C[C@@H]3CCCN3)[nH]c2n1`, the outcome in series [2] was inactive.

Regarding `c1cnc2[nH]c(C3CCNC3)cc2c1` (configuration not stated), the result in series [6] was Active.

As for `CN[C@@H](C)C/C=C/c1cncc(OC)c1`, the Ki in series [11] worked out at 0.011 µM.

Consider `CN1CCC[C@@H]1Cc1cc2cccnc2[nH]1`, for which the affinity in [1] corresponds to a Ki of 2.51 µM.

On to `COc1ccc2cc(C[C@H]3CCCN3)[nH]c2n1`, for which the result in [2] was inactive.

`c1cnc2[nH]cc(C3CCCNC3)c2c1` (configuration not stated): the Ki in [1] was determined as 2.95 µM.

For `Clc1ccc2cc(C3CCCNC3)[nH]c2n1` (racemic), the result in series [2] was inactive.

In series [1], `Clc1ccc2cc(C[C@@H]3CCCN3)[nH]c2n1` yielded a Ki of 3.72 µM.

`CN1CCC[C@H]1Cc1cc2cccnc2[nH]1` registered an inhibitory constant (Ki) in series [1] of 0.691 µM.

`Clc1ccc2c(C3CCCNC3)c[nH]c2n1` (configuration not stated) gave a Ki in series [1] of 2.95 µM.

Consider `Clc1ccc2cc(C3CCCNC3)[nH]c2n1` (single isomer, unassigned; (-)), for which the result in series [2] was inactive.

In turn, `Clc1ccc2cc(C3CCCNC3)[nH]c2n1` (single isomer, unassigned; (+)) registered an inhibition constant Ki in series [1] of 3.46 µM.

On to `c1cnc2[nH]c(C3CCNC3)cc2c1` (racemic), for which the Ki in series [1] was determined as 0.016 µM.

In [1], `c1cnc2[nH]c(C3CCCNC3)cc2c1` (single isomer, unassigned; (-)) gave a Ki of 2 µM.

In series [1], `Brc1ccc2cc(C[C@H]3CCCN3)[nH]c2n1` showed a Ki of 0.691 µM.
